Measurements: ChEMBL document CHEMBL1122927, “Metabolism of the nigrostriatal toxin 1-methyl-4-phenyl-1,2,3,6-tetrahydropyridine by liver homogenate fractions” (J Med Chem, 1985)

Experiments:
Assay type in all cases: ADME
Details in all cases: microsomes
Oryctolagus cuniculus [1] = species on record: Oryctolagus cuniculus; test: Formation of metabolite by rabbit liver microsomal preparation in presence of SKF525A,at 2 hour
Summary of the method: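 Rabbit liver microsomes were preincubated 5 min with SKF 525A (5 × 10⁻⁴ M) before MPTP (0.5–1.0 mM) was added. Run in 100 mM Hepes pH 7.6 with an NADPH-generating system, 2–3 mg protein/mL, 37 °C, 2 h. Stopped with cold acetonitrile. Nor and N-oxide products quantified by reverse-phase HPLC (254 nm) as nmol/mL per 2 h.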

Oryctolagus cuniculus [2] = species on record: Oryctolagus cuniculus; test: Formation of metabolite by rabbit liver microsomal preparation in absence of NADPH, at 2 hours
Summary of the method: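 Rabbit liver microsomes (2–3 mg protein/mL), 100 mM Hepes pH 7.6, 0.5–1.0 mM MPTP, with the NADPH-generating system omitted; 37 °C for 2 h. Stopped with cold acetonitrile and centrifuged. Nor and N-oxide products measured by reverse-phase HPLC at 254 nm as nmol/mL per 2 h.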

Oryctolagus cuniculus [3] = species on record: Oryctolagus cuniculus; test: Formation of metabolite by rabbit liver microsomal preparation in presence of NADPH, at 2 hours
Summary of the method: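 Male New Zealand white rabbit liver microsomes (100000g pellet, 2–3 mg protein/mL) in 100 mM Hepes pH 7.6 with an NADPH-generating system and 0.5–1.0 mM MPTP, in air, 37 °C, 2 h. Stopped with 2 volumes ice-cold acetonitrile, then centrifuged. Reverse-phase HPLC (acetonitrile/100 mM acetic acid 65:35, pH 5.6, 254 nm) quantified nor and N-oxide peaks as nmol/mL per 2 h.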

Oryctolagus cuniculus [4] = species on record: Oryctolagus cuniculus; test: Formation of metabolite by rabbit liver microsomal preparation in presence of Co-O2 (90:10),at 2 hour
Summary of the method: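 Buffer was saturated with CO-O2 (90:10), and incubation ran in sealed vials under that gas. Rabbit liver microsomes (2–3 mg protein/mL), 100 mM Hepes pH 7.6, NADPH-generating system, 0.5–1.0 mM MPTP, 37 °C, 2 h. Stopped with cold acetonitrile. Nor and N-oxide products quantified by reverse-phase HPLC (254 nm) as nmol/mL per 2 h.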

Oryctolagus cuniculus [5] = species on record: Oryctolagus cuniculus; test: Formation of metabolite by rabbit liver microsomal preparation in presence of N2,at 2 hour
Summary of the method: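 Incubation under 100% N2, with N2-saturated buffer in sealed vials. Rabbit liver microsomes (2–3 mg protein/mL), 100 mM Hepes pH 7.6, NADPH-generating system, 0.5–1.0 mM MPTP, 37 °C, 2 h. Stopped with ice-cold acetonitrile. Nor and N-oxide products read by reverse-phase HPLC at 254 nm, expressed as nmol/mL per 2 h.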

Compound	Amount of metabolite (Oryctolagus cuniculus [1]) [nM ml-1]	Amount of metabolite (Oryctolagus cuniculus [2]) [nM ml-1]	Amount of metabolite (Oryctolagus cuniculus [3]) [nM ml-1]	Amount of metabolite (Oryctolagus cuniculus [4]) [nM ml-1]	Amount of metabolite (Oryctolagus cuniculus [5]) [nM ml-1]
C[N+]1([O-])CC=C(c2ccccc2)CC1 (stereo not given)	170	0	190	160	0
C1=C(c2ccccc2)CCNC1	70	0	130	53	16
